Assay results collected from several papers.
Cell line: U-937
Effect on: cell growth or viability

| SMILES | assay | conditions | IC50 |
| --- | --- | --- | --- |
| CCCCCCCCC1=CC2C=CC=CC1C2C1CCCCC1=O (stereo not drawn) | flow cytometry | – | 0.084 µM |
| COc1cc(-c2ncn(/C=C\C(=O)OC(C)C)n2)cc(C(F)(F)F)c1 | – | 72 h | 0.223 µM |
| CCC[C@H](Nc1nc(-c2ccc(NC(=O)NCC)c(OC)c2)ncc1C)c1cccnc1 | fluorescence | 72 h | 0.0331 µM |
| CCOC(=O)CCC1=CC2C=CC=CC1C2C1CCCCC1=O (stereo not drawn) | flow cytometry | – | 0.051 µM |
| COc1cc2nccc(Oc3ccc(NC(=O)C4(C(=O)Nc5ccc(F)cc5)CC4)cc3)c2cc1OC | trypan blue | 72 h | 2.99 µM |
| CC(C)C[C@H](NC(=O)[C@H](Cc1ccccc1)NC(=O)c1cnccn1)B(O)O | ATP luminescence | – | 0.0044 µM |
| C#CCSc1nc(Sc2nnnn2-c2ccccc2)c2nnn(Cc3ccc(OC)cc3)c2n1 | MTS | 6 days | 3.23 µM |
| O=C1CCCCC1C1C2C=CC=CC1/C(=C/c1ccccc1)C2 (stereo not drawn) | flow cytometry | – | 0.077 µM |
| CC[C@]1(O)C[C@H]2CN(CCc3c([nH]c4ccccc34)[C@@](C(=O)OC)(c3cc4c(cc3OC)N(C=O)[C@H]3[C@@](O)(C(=O)OC)[C@H](OC(C)=O)[C@]5(CC)C=CCN6CC[C@]43[C@@H]65)C2)C1 | fluorescence | 72 h | 0.0076 µM |
| CC(=O)O[C@H]1C(=O)[C@@]2(C)[C@H]([C@H](OC(=O)c3ccccc3)[C@]3(O)C[C@H](OC(=O)[C@H](O)[C@@H](NC(=O)c4ccccc4)c4ccccc4)C(C)=C1C3(C)C)[C@]1(OC(C)=O)CO[C@@H]1C[C@@H]2O | – | 72 h | 0.0027 µM |
| COc1cc(Nc2nccc(-c3cnn4nc(OC)ccc34)n2)cc(C(F)(F)F)c1 | ATP luminescence | – | 0.21 µM |
| CC(C)[C@H](N)C(=O)N1CCC[C@H]1B(O)O | ATP luminescence | 48 h | > 60 µM |
| Nc1nc(Nc2ccc3c(c2)CC[C@@H](N2CCCC2)CC3)nn1-c1cc2c(nn1)-c1ccccc1CCC2 | trypan blue | 72 h | 1.45 µM |
| CC(=O)OCCC1=CC2C=CC=CC1C2C1CCCCC1=O (stereo not drawn) | flow cytometry | – | 0.167 µM |
| N[C@@H](CC(=O)N1CCN(C(c2ccc(F)cc2)c2ccc(F)cc2)CC1)C(=O)N1Cc2ccccc2C1 | ATP luminescence | 48 h | 27.4 µM |
